One block for each compound: values may come before it. The source made the active and inactive calls. The calls are words filed in the database; no cut-off is given here.
Key:
[1] = target: T1, Acyl-CoA (8-3)-desaturase (Rattus norvegicus, UniProt Q920R3); assay: Inhibition of D5D in Sprague-Dawley rat liver microsomes using [14C]DGLA as substrate preincubated for 5 mins measured after 120 mins
[2] = target: T2, Acyl-CoA (8-3)-desaturase (Homo sapiens, UniProt O60427); assay: Ratio of inhibition of D5D in human HepG2 cells preincubated for 30 mins followed by [14C]DGLA substrate addition measured after 3 hrs to inhibition of D5D in human HepG2 cells assessed as inhibition of [14C]AA production preincubated for 3 hrs followed by compound washout and addition of [14C]DGLA substrate measured after 4 hrs; format: cell-based
Target sequence in this assay (O60427 whole entry, looked up): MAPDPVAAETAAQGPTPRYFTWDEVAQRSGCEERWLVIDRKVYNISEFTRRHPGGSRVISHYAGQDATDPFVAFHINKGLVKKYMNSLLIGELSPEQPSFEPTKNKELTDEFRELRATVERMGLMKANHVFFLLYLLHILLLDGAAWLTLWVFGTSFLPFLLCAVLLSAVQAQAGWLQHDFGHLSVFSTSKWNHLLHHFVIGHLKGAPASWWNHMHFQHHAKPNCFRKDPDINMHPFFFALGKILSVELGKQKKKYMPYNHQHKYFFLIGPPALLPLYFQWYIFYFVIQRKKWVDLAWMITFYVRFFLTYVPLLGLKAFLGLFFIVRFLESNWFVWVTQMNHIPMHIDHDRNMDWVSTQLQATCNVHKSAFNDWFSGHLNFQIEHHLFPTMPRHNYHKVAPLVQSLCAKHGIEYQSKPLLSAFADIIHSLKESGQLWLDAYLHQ

[3] = target: Acyl-CoA (8-3)-desaturase (Rattus norvegicus) (UniProt Q920R3); assay: Displacement of [3H]T-3364366 from D5D in Sprague-Dawley rat liver microsomes after 150 mins by liquid scintillation counting
Procedure, shortened: (§1)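 Filter binding with [³H]T-3364366 as probe on rat liver microsomes, incubated 150 min. Specific binding is total minus nonspecific. In displacement runs, DMSO serves as 100% and 10 μM nonlabeled T-3364366 as 0%. Mean ± SEM, n = 3; apparent Kd reported with 95% CI.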

Acyl-CoA 6-desaturase = Acyl-CoA 6-desaturase (Rattus norvegicus, UniProt Q9Z122); assay: Inhibition of D6D in Sprague-Dawley rat liver microsomes using [14C]LA as substrate preincubated for 5 mins measured after 30 mins
[4] = target: T2, Acyl-CoA (8-3)-desaturase; assay: Inhibition of D5D in human HepG2 cells using [14C]DGLA as substrate preincubated for 30 mins followed by substrate addition measured after 3 hrs; format: cell-based
Target sequence in this assay (O60427 whole entry): as the sequence (O60427 whole entry, looked up) above

Acyl-CoA desaturase 1 = target: T3, Acyl-CoA desaturase 1 (Rattus norvegicus, UniProt P07308); assay: Inhibition of SCD in Sprague-Dawley rat liver microsomes using [14C]stearoyl-CoA as substrate preincubated for 5 mins measured after 30 mins
T3 sequence (P07308 whole entry): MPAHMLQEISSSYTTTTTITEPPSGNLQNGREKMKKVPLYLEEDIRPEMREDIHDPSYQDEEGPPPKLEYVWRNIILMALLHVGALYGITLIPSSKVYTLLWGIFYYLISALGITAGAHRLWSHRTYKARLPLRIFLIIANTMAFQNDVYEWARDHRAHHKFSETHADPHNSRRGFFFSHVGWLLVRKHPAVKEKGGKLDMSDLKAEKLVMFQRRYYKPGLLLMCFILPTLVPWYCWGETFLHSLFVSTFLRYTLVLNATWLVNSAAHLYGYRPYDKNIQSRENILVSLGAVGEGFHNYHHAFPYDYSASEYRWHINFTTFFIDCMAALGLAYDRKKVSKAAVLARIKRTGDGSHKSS

[5] = target: T1, Acyl-CoA (8-3)-desaturase; assay: Inhibition of D5D in rat RLN10 cells using [14C]DGLA as substrate preincubated for 30 mins followed by substrate addition measured after 3 hrs; format: cell-based
[6] = target: Acyl-CoA (8-3)-desaturase (Rattus norvegicus) (UniProt Q920R3); assay: Displacement of [3H]T-3364366 from D5D in Sprague-Dawley rat liver microsomes at high concentrations after 150 mins by liquid scintillation counting; procedure, shortened: as §1
[7] = AUC(0 to 8 hrs) in mouse at 0.10 mg/kg, iv administered in cassette mode; format: ADME, organism-based; parameters: dose 0.1 mg/kg, route intravenous; conditions: in vivo, 0.1 mg/kg
Procedure, shortened: (§2)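 Mouse cassette dosing, n = 3 per group. Given iv at 0.10 mg/kg or orally. Plasma AUC taken over 0–8 h. Total clearance, Vdss and MRT derived from the iv arm. Bioavailability F computed as a percentage.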

[8] = Total clearance in mouse at 0.10 mg/kg, iv administered in cassette mode; format: ADME, organism-based; conditions: in vivo, 0.1 mg/kg; procedure, shortened: as §2
[9] = target: T2, Acyl-CoA (8-3)-desaturase; assay: Binding affinity to recombinant wild type D5D (unknown origin) expressed in baculovirus at 5 to 25 nM after 150 mins by liquid scintillation counting
Target sequence in this assay (O60427 whole entry, looked up): as the sequence (O60427 whole entry, looked up) above

[10] = target: Acyl-CoA (8-3)-desaturase (Rattus norvegicus) (UniProt Q920R3); assay: Reversible binding affinity to D5D in Sprague-Dawley rat liver microsomes after 150 mins in presence of trichloroacetate by liquid scintillation counting
[11] = Volume of distribution in steady state in mouse at 0.10 mg/kg, iv administered in cassette mode; format: ADME, organism-based; conditions: in vivo, 0.1 mg/kg, read-out: Vdss; procedure, shortened: as §2
Homo sapiens = organism: Homo sapiens; assay: Binding affinity to recombinant D6Db5 (1 to 100 residues)/D5Ddes (100 to 444 residues) domain swapped mutant (unknown origin) expressed in baculovirus at 5 to 25 nM after 150 mins by liquid scintillation counting
[12] = target: T2, Acyl-CoA (8-3)-desaturase; assay: Inhibition of D5D in human HepG2 cells using [14C]DGLA as substrate assessed as suppression of [14C]AA production at 10 uM preincubated for 3 hrs followed by compound washout and addition of substrate measured after 4 hrs by liquid scintillation counting; format: cell-based
Procedure, shortened: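 HepG2 cells treated with compound for 3 h, then washed three times. Cells pulsed with [¹⁴C]DGLA and incubated a further 4 h. [¹⁴C]AA production normalized: DMSO as 100%, 10 μM T-3364366 without washout as 0%. Mean ± SEM, n = 4.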
Target sequence in this assay (O60427 whole entry, looked up): as the sequence (O60427 whole entry, looked up) above

[13] = Oral bioavailability in mouse at 1 mg/kg administered in cassette mode; format: ADME, organism-based; conditions: in vivo; procedure, shortened: as §2
[14] = target: Acyl-CoA (8-3)-desaturase (Rattus norvegicus) (UniProt Q920R3); assay: Binding affinity to D5D in Sprague-Dawley rat liver microsomes at 1.2 to 20 nM measured up to 2.5 hrs by liquid scintillation counting; conditions: TDE = time-dependent effect
Procedure, shortened: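 Time course: various [³H]T-3364366 concentrations incubated with microsomal D5D. Specific binding determined at several time points up to 2.5 h.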

[15] = target: Acyl-CoA (8-3)-desaturase (Rattus norvegicus) (UniProt Q920R3); assay: Reversible binding affinity to D5D in Sprague-Dawley rat liver microsomes assessed as dissociation half life at 6 nM preincubated for 150 mins followed by 2 fold dilution by 10 uM of T-3364366 by liquid scintillation counting
Procedure, shortened: (§3)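 Binary complex formed by preincubating [³H]T-3364366 (6.0 nM) with microsomal D5D for 150 min. Mixture then diluted 2-fold with excess nonlabeled T-3364366 (10 μM) to block rebinding. Residual specific binding followed over time to 21 h. Dissociation half-life fitted with 95% CI, without correcting for time-dependent loss of binding.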

[16] = MRT in mouse at 0.10 mg/kg, iv administered in cassette mode; format: ADME, organism-based; conditions: in vivo, 0.1 mg/kg; procedure, shortened: as §2
[17] = AUC(0 to 8 hrs) in mouse at 1 mg/kg, po administered in cassette mode; format: ADME, organism-based; parameters: dose 1 mg/kg, route oral; conditions: in vivo; procedure, shortened: as §2
[18] = target: T1, Acyl-CoA (8-3)-desaturase; assay: Binding affinity to D5D in Sprague-Dawley rat liver microsomes after 150 mins by liquid scintillation counting; conditions: read-out: Kd(app); procedure, shortened: as §1
[19] = target: Acyl-CoA (8-3)-desaturase (Rattus norvegicus) (UniProt Q920R3); assay: Reversible binding affinity to D5D in Sprague-Dawley rat liver microsomes assessed as compound bound to protein at 6 nM preincubated for 150 mins followed by 2 fold dilution by 10 uM of T-3364366 measured after 21 hrs by liquid scintillation counting relative to control; procedure, shortened: as §3
[20] = MRT in mouse at 1 mg/kg, po administered in cassette mode; format: ADME, organism-based; conditions: in vivo

Acyl-CoA (8-3)-desaturase (Rattus norvegicus), sequence (Q920R3 whole entry, looked up): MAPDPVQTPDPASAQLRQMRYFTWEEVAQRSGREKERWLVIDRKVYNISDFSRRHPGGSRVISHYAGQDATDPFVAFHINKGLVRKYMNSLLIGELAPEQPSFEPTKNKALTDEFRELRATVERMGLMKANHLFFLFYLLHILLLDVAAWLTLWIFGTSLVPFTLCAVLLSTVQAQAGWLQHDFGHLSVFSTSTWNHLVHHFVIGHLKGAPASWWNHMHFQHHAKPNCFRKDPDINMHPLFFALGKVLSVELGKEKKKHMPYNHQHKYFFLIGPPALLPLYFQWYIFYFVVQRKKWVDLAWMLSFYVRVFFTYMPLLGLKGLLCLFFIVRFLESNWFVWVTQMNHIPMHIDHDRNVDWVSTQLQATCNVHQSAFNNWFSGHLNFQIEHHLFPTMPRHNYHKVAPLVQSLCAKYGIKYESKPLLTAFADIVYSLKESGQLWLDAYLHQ
T1 sequence (Q920R3 whole entry): as the sequence (Q920R3 whole entry, looked up) above
Acyl-CoA 6-desaturase, sequence (Q9Z122 whole entry): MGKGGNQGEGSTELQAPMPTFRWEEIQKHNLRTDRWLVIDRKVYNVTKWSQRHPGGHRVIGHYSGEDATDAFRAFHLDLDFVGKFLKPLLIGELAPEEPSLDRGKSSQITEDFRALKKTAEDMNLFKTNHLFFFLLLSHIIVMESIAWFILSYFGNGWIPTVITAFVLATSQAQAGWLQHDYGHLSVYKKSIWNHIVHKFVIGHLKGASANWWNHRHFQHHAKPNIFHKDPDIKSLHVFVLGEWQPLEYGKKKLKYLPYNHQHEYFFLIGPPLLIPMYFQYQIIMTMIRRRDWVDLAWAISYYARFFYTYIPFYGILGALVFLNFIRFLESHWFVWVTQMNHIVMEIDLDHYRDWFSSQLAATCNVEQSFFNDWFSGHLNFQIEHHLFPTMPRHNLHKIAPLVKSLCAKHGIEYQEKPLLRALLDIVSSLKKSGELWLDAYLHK

IC50 [1]: 160 nM | Ratio [2]: 1000 | inhibition [3]: Active | IC50 (Acyl-CoA 6-desaturase): > 10 µM | IC50 [4]: 29 nM | IC50 (Acyl-CoA desaturase 1): > 10 µM | IC50 [5]: 26 nM
SMILES: Nc1ccccc1C(=O)Nc1cccc(Cl)c1

inhibition [3]: Active
SMILES: COc1ccc(OC)c(NC(=O)Nc2cccc(F)c2)c1

More lines, now with the values behind:

SMILES: N#CC(CCCN1CCN(/N=C/c2cccnc2)CC1)(c1ccccc1)c1ccccc1
inhibition [6]: Active

SMILES: Cc1cn([C@H]2C[C@@H](O)[C@@H](COC(c3ccccc3)(c3ccccc3)c3ccccc3)O2)c(=O)[nH]c1=O
inhibition [3]: Active

SMILES: Cc1ccc2c(c1)Nc1cc(C)ccc1CC2
inhibition [3]: Active

SMILES: CC(=O)NCCSc1nc2cscc2c(=O)n1-c1ccc(OCC(F)(F)F)cc1
AUC(0-t) at 6 h [7]: 65 ng·h/mL | IC50 [1]: 19 nM | clearance [8]: 25 mL/min/kg | Activity [9]: Active | Activity [10]: Active | Vd [11]: 1.1 L/kg | Activity (Homo sapiens): Active | inhibition [12]: Active | bioavailability [13]: 41% | Activity [14]: Tde | T1/2 [15]: 2 h | IC50 (Acyl-CoA 6-desaturase): 6.2 µM | MRT [16]: 39 min | AUC(0-t) at 6 h [17]: 260 ng·h/mL | IC50 [4]: 1.9 nM | Kd [18]: 2.7 nM | IC50 (Acyl-CoA desaturase 1): > 10 µM | Activity [19]: < 10% | IC50 [5]: 2.1 nM | MRT [20]: 1.8 h
